The target in series [1] is T1, Gastrin/cholecystokinin type B receptor (Homo sapiens, UniProt P32239).
T1 sequence (P32239 whole entry): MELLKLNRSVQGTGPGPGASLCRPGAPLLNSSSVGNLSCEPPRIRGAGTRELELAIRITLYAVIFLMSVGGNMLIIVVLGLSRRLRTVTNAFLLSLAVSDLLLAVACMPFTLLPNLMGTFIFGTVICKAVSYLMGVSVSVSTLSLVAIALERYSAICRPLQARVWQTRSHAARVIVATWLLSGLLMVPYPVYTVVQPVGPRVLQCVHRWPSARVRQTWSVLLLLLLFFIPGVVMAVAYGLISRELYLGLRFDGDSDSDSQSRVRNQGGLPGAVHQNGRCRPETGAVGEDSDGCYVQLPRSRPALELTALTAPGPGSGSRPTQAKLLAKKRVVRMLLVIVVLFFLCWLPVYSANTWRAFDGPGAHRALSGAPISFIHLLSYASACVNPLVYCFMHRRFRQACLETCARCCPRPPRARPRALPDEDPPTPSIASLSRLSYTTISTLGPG
Description: (§1) Displacement of Eu-DTPA-PEGO-CCK4 from human cholecystokinin 2 receptor overexpressed in HEK-293 cells co-expressing human MC4R after 1 hr by time resolved fluorescence-based competition binding assay. It is filed as cell-based, HEK293. Summed up:
(§2)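 HEK-293 cells engineered to co-express hCCK2R and hMC4R, grown in DMEM/10% FBS with zeocin and geneticin, seeded 240,000 per well in six-well plates. Each well received binding buffer (DMEM, HEPES, BSA, 1,10-phenanthroline, leupeptin, bacitracin, pH 7.4) containing 15 nM Eu probe plus competitor at 10^-12 to 10^-5 M. Incubation 1 h at 37 °C, then scraping, three washes, Enhancement Solution 1 h at 37 °C, Eu TRF read.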

For series [2], the target named is T2, Gastrin/cholecystokinin type B receptor (Homo sapiens) (UniProt P32239).
T2 sequence (whole entry): T1 sequence (P32239 whole entry)
Description: Displacement of Eu-DTPA-PEGO-CCK4 from human cholecystokinin 2 receptor overexpressed in HEK-293 cells co-expressing human MC4R after 1 hr by time resolved fluorescence-based competition binding assay relative to acetylated […]. It is filed as cell-based. The note with it: HEK293.

A short description of series [3]: Retention time of the compound by reverse phase HPLC analysis. It is filed as physicochemical.
Series [4] is described as follows: Retention time of the compound by analytical HPLC method. It is filed as physicochemical.
Series [5] deals with T2, Gastrin/cholecystokinin type B receptor (Homo sapiens). The series is described as §1. Particulars: HEK293. Format: cell-based. An outline of the steps: as §2

Calls of active or inactive are those of the source. The rule behind the calls is not given here. Where a SMILES comes first, the peptide text is derived from it. [ ]: non-standard residue; d: D form. The star is where a group is joined. Hexanoyl(6-N3) = [N-]=[N+]=NCCCCCC(=O)*; Azidoacetyl = [N-]=[N+]=NCC(=O)*; X1 = C#CCCCCOCCOCCOCCOCCOCC(=O)*; Nle = CCCC[C@H](N)C(=O)O

As for `CCCC[C@H](NC(=O)[C@H](Cc1c[nH]c2ccccc12)NC(=O)Cn1cc(CN(Cc2cn(CC(=O)N[C@@H](Cc3c[nH]c4ccccc34)C(=O)N[C@@H](CCCC)C(=O)N[C@@H](CC(=O)O)C(=O)N[C@@H](Cc3ccccc3)C(N)=O)nn2)Cc2cn(CC(=O)N[C@@H](Cc3c[nH]c4ccccc34)C(=O)N[C@@H](CCCC)C(=O)N[C@@H](CC(=O)O)C(=O)N[C@@H](Cc3ccccc3)C(N)=O)nn2)nn1)C(=O)N[C@@H](CC(=O)O)C(=O)N[C@@H](Cc1ccccc1)C(N)=O`, the Ki (usually a dissociation constant, usually derived from enzyme kinetics or from competition with a known ligand) in series [1] was 1.2 nM. The Ratio in series [2] is 5. Moreover, the Retention_time in series [3] turned out to be 15.1 min; in series [4], 21.18 min.
On to `CCCC[C@H](NC(=O)[C@H](Cc1c[nH]c2ccccc12)NC(=O)CN=[N+]=[N-])C(=O)N[C@@H](CC(=O)O)C(=O)N[C@@H](Cc1ccccc1)C(N)=O` (Azidoacetyl-W[Nle]DF-NH2), for which the Retention_time in series [3] stood at 14.6 min.
As for `NC(=O)[C@H](CO)NC(=O)CCCCCn1cc(COc2cc(OCc3cn(CCCCCC(=O)N[C@@H](CO)C(N)=O)nn3)cc(OCc3cn(CCCCCC(=O)N[C@@H](CO)C(N)=O)nn3)c2)nn1`, in series [5], the inhibition entry was “inactive”.
`CCCC[C@H](NC(=O)[C@H](Cc1c[nH]c2ccccc12)NC(C)=O)C(=O)N[C@@H](CC(=O)O)C(=O)N[C@@H](Cc1ccccc1)C(N)=O` (Ac-W[Nle]DF-NH2) came in with a Ki in series [1] of 6.1 nM. In addition, the Ratio in series [2] was 1. The Retention_time in series [3] is 13.3 min; in series [4], 17.47 min.
For the compound `NC(=O)[C@H](CO)NC(=O)CCCCCn1cc(CN(Cc2cn(CCCCCC(=O)N[C@@H](CO)C(N)=O)nn2)Cc2cn(CCCCCC(=O)N[C@@H](CO)C(N)=O)nn2)nn1`, the inhibition entry in series [5] was “inactive”.
Take `CCCC[C@H](NC(=O)[C@H](Cc1c[nH]c2ccccc12)NC(=O)CCCCCn1cc(COc2cc(OCc3cn(CCCCCC(=O)N[C@@H](Cc4c[nH]c5ccccc45)C(=O)N[C@@H](CCCC)C(=O)N[C@@H](CC(=O)O)C(=O)N[C@@H](Cc4ccccc4)C(N)=O)nn3)cc(OCc3cn(CCCCCC(=O)N[C@@H](Cc4c[nH]c5ccccc45)C(=O)N[C@@H](CCCC)C(=O)N[C@@H](CC(=O)O)C(=O)N[C@@H](Cc4ccccc4)C(N)=O)nn3)c2)nn1)C(=O)N[C@@H](CC(=O)O)C(=O)N[C@@H](Cc1ccccc1)C(N)=O`: the Ki in series [1] was 3.7 nM. Further, the Ratio in series [2] stood at 2. For the same compound, the Retention_time is 16.6 min in series [3] and 22.42 min in series [4].
Regarding `CCCC[C@H](NC(=O)[C@H](Cc1c[nH]c2ccccc12)NC(=O)CCCCCN=[N+]=[N-])C(=O)N[C@@H](CC(=O)O)C(=O)N[C@@H](Cc1ccccc1)C(N)=O` ({Hexanoyl(6-N3)}-W[Nle]DF-NH2), the Retention_time in series [3] came to 17.7 min.
Turning to `CCCC[C@H](NC(=O)[C@H](Cc1c[nH]c2ccccc12)NC(=O)COCC(=O)NCCCOCCOCCOCCCNC(=O)CN(CCN(CCN(CC(=O)O)CC(=O)O)CC(=O)O)CC(=O)O)C(=O)N[C@@H](CC(=O)O)C(=O)N[C@@H](Cc1ccccc1)C(N)=O`, in series [3], the Retention_time is given as 22.9 min.
On the same count and under the same terms, for `C#CCCCCOCCOCCOCCOCCOCC(=O)N[C@@H](Cc1c[nH]c2ccccc12)C(=O)N[C@@H](CCCC)C(=O)N[C@@H](CC(=O)O)C(=O)N[C@@H](Cc1ccccc1)C(N)=O` (X1-W[Nle]DF-NH2) the value was 16.9 min.
`CCCC[C@H](NC(=O)[C@H](Cc1c[nH]c2ccccc12)NC(=O)COCCOCCOCCOCCOCCCCc1cn(CCCCCCOc2cc(OCCCCCCn3cc(CCCCOCCOCCOCCOCCOCC(=O)N[C@@H](Cc4c[nH]c5ccccc45)C(=O)N[C@@H](CCCC)C(=O)N[C@@H](CC(=O)O)C(=O)N[C@@H](Cc4ccccc4)C(N)=O)nn3)cc(OCCCCCCn3cc(CCCCOCCOCCOCCOCCOCC(=O)N[C@@H](Cc4c[nH]c5ccccc45)C(=O)N[C@@H](CCCC)C(=O)N[C@@H](CC(=O)O)C(=O)N[C@@H](Cc4ccccc4)C(N)=O)nn3)c2)nn1)C(=O)N[C@@H](CC(=O)O)C(=O)N[C@@H](Cc1ccccc1)C(N)=O` came in with a Ki in series [1] of 30 nM. In addition, the Ratio in series [2] was 0.2. Further, the Retention_time in series [3] came to 19.8 min; in series [4], 25.12 min.

The values are drawn from ChEMBL document CHEMBL3400052, “Development of a time-resolved fluorescence probe for evaluation of competitive binding to the cholecystokinin 2 receptor” (Bioorg Med Chem, 2015).
